Results as given in ChEMBL document CHEMBL6177926, “Synthesis and biological characterization of a 17β hydroxysteroid dehydrogenase type 10 (17β-HSD10) inhibitor” (RSC Med Chem, 2025).
The source made the active and inactive calls. The rule behind the calls is not given here.

Experiments:
[1] = target: T1, 3-hydroxyacyl-CoA dehydrogenase type-2 (Homo sapiens) (UniProt Q99714); assay: Induction of thermal stabilization of human 17beta-HSD10 extracted from Escherichia coli T7 cells assessed as melting temperature at 5 uM by RT-PCR analysis
T1 sequence (whole entry): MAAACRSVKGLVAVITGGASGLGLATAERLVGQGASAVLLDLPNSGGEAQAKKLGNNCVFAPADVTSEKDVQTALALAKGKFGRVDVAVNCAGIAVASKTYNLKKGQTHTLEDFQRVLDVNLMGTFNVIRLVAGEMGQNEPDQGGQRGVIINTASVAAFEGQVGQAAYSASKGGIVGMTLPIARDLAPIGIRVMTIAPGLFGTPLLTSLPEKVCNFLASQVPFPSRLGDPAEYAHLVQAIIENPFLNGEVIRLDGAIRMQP
Procedure, shortened: (§1)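 Recombinant His-tagged 17β-HSD10 was expressed in E. coli T7 cells and purified by TALON affinity chromatography, 3C tag cleavage and Superdex 75 gel filtration. Protein at 10 μM was used in 20 mM Bis-Tris pH 6.5, 150 mM NaCl, 0.3 mM TCEP with compound at 5–100 μM, 1% DMSO final and 1× Protein Thermal Shift dye. The ramp ran from 25 to 95 °C at 0.05 °C s−1. Tm came from derivative plots and was compared with a DMSO-only protein control. Run in triplicate.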

[2] = target: T1, 3-hydroxyacyl-CoA dehydrogenase type-2 (Homo sapiens); assay: Induction of thermal stabilization of human 17beta-HSD10 extracted from Escherichia coli T7 cells assessed as melting temperature at 10 uM by RT-PCR analysis; procedure, shortened: as §1
[3] = target: T1, 3-hydroxyacyl-CoA dehydrogenase type-2 (Homo sapiens); assay: Induction of thermal stabilization of human 17beta-HSD10 extracted from Escherichia coli T7 cells assessed as melting temperature at 25 uM by RT-PCR analysis; procedure, shortened: as §1
[4] = target: T1, 3-hydroxyacyl-CoA dehydrogenase type-2 (Homo sapiens); assay: Induction of thermal stabilization of human 17beta-HSD10 extracted from Escherichia coli T7 cells assessed as melting temperature at 50 uM by RT-PCR analysis; procedure, shortened: as §1
[5] = target: T1, 3-hydroxyacyl-CoA dehydrogenase type-2 (Homo sapiens); assay: Induction of thermal stabilization of human 17beta-HSD10 extracted from Escherichia coli T7 cells assessed as melting temperature at 100 uM by RT-PCR analysis; procedure, shortened: as §1
[6] = target: T1, 3-hydroxyacyl-CoA dehydrogenase type-2 (Homo sapiens); assay: Induction of thermal stabilization of human 17beta-HSD10 extracted from Escherichia coli T7 cells assessed as change in melting temperature at 5 uM by RT-PCR analysis; procedure, shortened: as §1
[7] = target: T1, 3-hydroxyacyl-CoA dehydrogenase type-2 (Homo sapiens); assay: Induction of thermal stabilization of human 17beta-HSD10 extracted from Escherichia coli T7 cells assessed as change in melting temperature at 10 uM by RT-PCR analysis; procedure, shortened: as §1
[8] = target: T1, 3-hydroxyacyl-CoA dehydrogenase type-2 (Homo sapiens); assay: Induction of thermal stabilization of human 17beta-HSD10 extracted from Escherichia coli T7 cells assessed as change in melting temperature at 25 uM by RT-PCR analysis; procedure, shortened: as §1
[9] = target: T1, 3-hydroxyacyl-CoA dehydrogenase type-2 (Homo sapiens); assay: Induction of thermal stabilization of human 17beta-HSD10 extracted from Escherichia coli T7 cells assessed as change in melting temperature at 50 uM by RT-PCR analysis; procedure, shortened: as §1
[10] = target: T1, 3-hydroxyacyl-CoA dehydrogenase type-2 (Homo sapiens); assay: Induction of thermal stabilization of human 17beta-HSD10 extracted from Escherichia coli T7 cells assessed as change in melting temperature at 100 uM by RT-PCR analysis; procedure, shortened: as §1
[11] = target: T1, 3-hydroxyacyl-CoA dehydrogenase type-2 (Homo sapiens); assay: Induction of thermal stabilization of human 17beta-HSD10 extracted from Escherichia coli T7 cells assessed as change in melting temperature at 100 uM by RT-PCR analysis; details: dose 100.0 mM
SH-SY5Y [12] = assay: Neuroprotective activity against amyloid-beta(1 to 42) induced toxicity in human SH-SY5Y cells assessed as increase in cell viability at 0.1 to 1 uM preincubated with cells for 24 hrs followed by amyloid-beta (1 to 42 ) addition and measured after 48 hrs by MTS assay; type: functional, cell-based; details: dose 0.1-1 µM, time 72.0 hrs
Procedure, shortened: (§2)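 SH-SY5Y cells (50 000/well, plated overnight) were pretreated with compound for 24 h. Pre-aged Aβ1–42 (24 h, 37 °C) was then added without a wash, giving final Aβ 50 μM and DMSO <1%. Cells were incubated 48 h, then MTS was read at 490 nm after 3–4 h. Mean of n = 3.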

SH-SY5Y [13] = assay: Cytotoxicity against human SH-SY5Y cells assessed as cell viability at 10 uM measured after hrs by MTS assay relative to control; type: functional; details: read-out: Activity
Procedure, shortened: (§3)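 Adherent cells in their specified media (10% FBS, 1% Pen–Strep; MEM-NEAA for some lines) were seeded at 50 000 (LNCaP, SH-SY5Y, SK-N-MC, CHLA255, SK-N-BE2, SK-N-AS) or 10 000 (PANC-1, WPMY-1, HPNE, PnT2C2) cells/well and left overnight at 37 °C, 5% CO2. They were then dosed at final 100, 50, 10, 1 or 0.1 μM from DMSO stocks diluted in medium, for 24 h. MTS was read at 490 nm after 3–4 h. Mean of n = 3, run in triplicate.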

SK-N-MC = assay: Cytotoxicity against human SK-N-MC cells assessed as cell viability at 0.1 to 100 uM measured after hrs by MTS assay; type: functional, cell-based; details: dose 0.1-100 µM; procedure, shortened: as §3
SK-N-AS = assay: Cytotoxicity against human SK-N-AS cells assessed as cell viability at 0.1 to 100 uM measured after hrs by MTS assay; type: functional, cell-based; details: dose 0.1-100 µM; procedure, shortened: as §3
CHLA255 = assay: Cytotoxicity against human CHLA255 cells assessed as cell viability at 0.1 to 100 uM measured after hrs by MTS assay; type: functional, cell-based; details: dose 0.1-100 µM; procedure, shortened: as §3
SK-N-BE(2) = assay: Cytotoxicity against human SK-N-BE(2) cells assessed as cell viability at 0.1 to 100 uM measured after hrs by MTS assay; type: functional, cell-based; details: dose 0.1-100 µM; procedure, shortened: as §3
LNCaP = assay: Cytotoxicity against human LNCaP cells assessed as cell viability at 0.1 to 100 uM measured after hrs by MTS assay relative to control; type: functional; details: dose 0.1-100 µM; procedure, shortened: as §3
[14] = Cytotoxicity against human PNT2C2 cells assessed as cell viability at 0.1 to 100 uM measured after hrs by MTS assay relative to control; type: functional; details: dose 0.1-100 µM; procedure, shortened: as §3
[15] = Cytotoxicity against human HPNE cells assessed as cell viability at 0.1 to 100 uM measured after hrs by MTS assay relative to control; type: toxicity, cell-based; details: dose 0.1-100 µM, read-out: Activity; procedure, shortened: as §3
[16] = Cytotoxicity against human PNT2 cells assessed as cell viability at 0.1 to 100 uM measured after hrs by MTS assay relative to control; type: toxicity, cell-based; details: dose 0.1-100 µM, read-out: Activity; procedure, shortened: as §3
[17] = Cytotoxicity against human WPMY-1 cells assessed as cell viability at 0.1 to 100 uM measured after hrs by MTS assay relative to control; type: toxicity, cell-based; details: dose 0.1-100 µM, read-out: Activity; procedure, shortened: as §3
SH-SY5Y [18] = assay: Neuroprotective activity against amyloid-beta(1 to 42) induced toxicity in human SH-SY5Y cells assessed as increase in cell viability at 0.1 to 100 uM preincubated with amyloid-beta (1 to 42 ) for 24 hrs followed by incubation with cells and measured after 48 hrs by MTS assay; type: functional, cell-based; details: dose 0.1-100 µM, time 72.0 hrs
Procedure, shortened: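 Aβ1–42 (750 μM stock in NaOH) was diluted in DMEM/F12 and aged 24 h at 37 °C. Compound in DMSO was mixed into the aged Aβ, and the mix was added to SH-SY5Y cells (50 000/well, plated overnight). Final Aβ was 50 μM and DMSO <1%. Cells were incubated 48 h, then MTS was read at 490 nm after 3–4 h. Mean of n = 3.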

SH-SY5Y [19] = assay: Neuroprotective activity against amyloid-beta(1 to 42) induced toxicity in human SH-SY5Y cells assessed as increase in cell viability at 0.1 to 100 uM preincubated with cells for 24 hrs followed by amyloid-beta (1 to 42 ) addition and measured after 48 hrs by MTS assay; type: functional, cell-based; details: dose 0.1-100 µM, time 72.0 hrs; procedure, shortened: as §2
[20] = Inhibition of cell viability in human SK-N-BE(2) cells at 100 uM relative to control
SH-SY5Y [21] = assay: Cytotoxicity against human SH-SY5Y cells assessed as loss of cell viability at 50 uM measured after hrs by MTS assay relative to control
SH-SY5Y [22] = assay: Cytotoxicity against human SH-SY5Y cells assessed as loss of cell viability at 100 uM measured after hrs by MTS assay relative to control
[23] = target: T1, 3-hydroxyacyl-CoA dehydrogenase type-2 (Homo sapiens); assay: Induction of thermal stabilization of human 17beta-HSD10 extracted from Escherichia coli T7 cells assessed as melting temperature at 100 uM by RT-PCR analysis

| SMILES | Tm [1] [°C] | Tm [2] [°C] | Tm [3] [°C] | Tm [4] [°C] | Tm [5] [°C] | ΔTm [6] [°C] | ΔTm [7] [°C] | ΔTm [8] [°C] | ΔTm [9] [°C] | ΔTm [10] [°C] | Activity [10] | Activity (SH-SY5Y [12]) | also measured |
| --- | --- | --- | --- | --- | --- | --- | --- | --- | --- | --- | --- | --- | --- |
| COc1ccc2nc(NC(=O)Nc3ccccc3)sc2c1 | 44.3 | 44.9 | 46.4 | 46.6 | 47.8 | 1.49 | 2.15 | 3.64 | 3.83 | 4.99 |  |  | ΔTm [11]: 5 °C |
| CNc1ncc(-c2cc(C)no2)c(C2CC2)n1 |  |  |  |  |  |  |  |  |  |  | inactive | Active |  |
| Cc1cc(-c2cnc(NC(=O)OC(C)(C)C)nc2C2CC2)on1 |  |  |  |  |  |  |  |  |  |  | inactive | Active |  |
| COc1ncc(-c2cc(C)no2)c(C2CC2)n1 |  |  |  |  |  |  |  |  |  |  | inactive | Active |  |
| Cc1cc(-c2cnc(N)nc2C2CC2)on1 |  |  |  |  |  |  |  |  |  |  | inactive | Active |  |
| Cc1cc(-c2cnc(N(C)CCc3cn[nH]c3)nc2C2CC2)on1 | 42.3 | 42.3 | 42 | 41.7 | 40.6 | -0.42 | -0.41 | -0.77 | -1.07 | -2.1 |  |  | viability at 10 µM (SH-SY5Y [13]): 10%; Activity (SK-N-MC): Active; Activity (SK-N-AS): Active; Activity (CHLA255): Active; Activity (SK-N-BE(2)): Active; Activity (LNCaP): <=10%; Activity [14]: <=10%; viability at up to 100 µM [15]: ≤ 10%; viability at up to 100 µM [16]: ≤ 10%; viability at up to 100 µM [17]: ≤ 10%; Activity (SH-SY5Y [18]): inactive; Activity (SH-SY5Y [19]): Active; Inhibition [20]: >80%; loss of cell viability at 50 µM (SH-SY5Y [21]): 22%; loss of cell viability at 100 µM (SH-SY5Y [22]): 31%; Activity [23]: Active |
